Screening data deposited in PubChem by several laboratories.
An excerpt weighted towards active compounds, which were near 0.51% of everything screened.
T cell HTS: modulators of CD8 T cell-vesicle binding, primary screen, mouse 2C CD8+ T cells, flow cytometry | AID 2052, 2009 | 0.068% of 330,000 active | 2C CD8+ T cell-vesicle binding; stronger effect = lower value | response (vesicle binding), % at 7 µM;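 active = response, share of CD8 T cells binding vesicles, and their 90th percentile fluorescence all below set limits, cut at about 80% in these data, passing the limit was not always enough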;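 also: values below 100% mean blocked vesicle binding to the CD8+ T cells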
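Assay system: 2C TCR transgenic mouse naive CD8+ T cells, MACS-purified | Read-out: CD8+ gate FL2 mean fluorescence as % of same-row positive control | Signal: High-throughput flow cytometry with anti-B7-1 and anti-CD8 staining | Timing: Binding step 1.5 h, 37 °C, antibody labelling 20 min, ice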
aDG glyco up: activators of alpha-DG glycosylation, primary screen, uHTS, Pro5-aDG cells, AlphaScreen; alpha-DG glycosylation AlphaScreen (IIH6); 0% Pro5, 100% B10-LARGE cell signal; activation, % at 10 µM; 0.22% of 360,000 active; AID 624168, 2012;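 active = activation of at least 8% versus controls, or a plate z-score of at least 8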;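 also: Pro5 are CHO cells carrying HIG-tagged alpha-DG that lacks glycosylation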
PolyA inhibitor: polyadenylation inhibitors in yeast reporter cells, primary screen, luminescence, S. cerevisiae. S. cerevisiae SKY197-pL101 polyadenylation reporter, beta-gal luminescence; efflux-impaired pdr1/pdr3 knockout yeast; score 100 = 6 SD above DMSO. activity score, % at 12 µM. 0.02% of 300,000 active;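 active = lowest replicate activity score at least 50, where 100 means six control SD above control mean; inconclusive = lowest score under 50 but half or more replicates reach 50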;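 also: yeast exposed to compound for 9 h at 30 °C; higher score means more reporter readthrough which indicates perturbed polyadenylation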
Rce1 inhib: yeast Rce1p protease inhibitors, primary screen, biochemical, fluorescence, cell-free homogeneous; yeast membranes, quenched prenylated peptide cleavage fluorescence; 0.27% of 290,000 active; calls only; CAAX prenyl protease 2 (Saccharomyces cerevisiae (strain ATCC 204508 / S288c)), Q03530; AID 2563, 2010;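 active = fall in fluorescence gain of 50% or more versus controls, with final raw signal at or below 3038400; inconclusive = same 50% fall but final raw signal above 3038400; inactive = fall in fluorescence gain under 50%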
Target sequence (Q03530 whole entry, looked up): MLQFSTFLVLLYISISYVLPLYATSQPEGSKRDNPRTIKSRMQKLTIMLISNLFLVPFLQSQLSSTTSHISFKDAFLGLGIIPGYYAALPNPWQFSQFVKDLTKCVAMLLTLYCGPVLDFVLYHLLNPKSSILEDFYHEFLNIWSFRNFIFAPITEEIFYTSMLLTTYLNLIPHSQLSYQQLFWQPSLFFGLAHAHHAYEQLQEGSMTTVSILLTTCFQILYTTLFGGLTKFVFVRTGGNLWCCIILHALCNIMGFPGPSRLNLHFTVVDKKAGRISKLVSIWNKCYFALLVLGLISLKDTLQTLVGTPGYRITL
aDG glyco conf: alpha-DG glycosylation enhancers, retest, confirmation, single concentration, Pro5-aDG cells | 17% of 600 active | shares compounds with aDG glyco up | activation, % at 10 µM (by protocol) | AID 651671, 2012 | IIH6 AlphaLISA; scaled to LARGE-overexpressing B10 cells as 100%;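 active = activation of at least 7% in one or more replicates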;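 also: cells exposed to compound for two days before detection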
Numbers stand for hits; - = inactive; ? = inconclusive; . = no result shown; + = active, no number; ! = not active in a repeat.

SMILES	T cell HTS	aDG glyco up	PolyA inhibitor	Rce1 inhib	aDG glyco conf
CCN1CCN(c2ccc(NC(=O)COc3ccc(Cl)cc3C)cc2)CC1	-	5.2	.	.	-
O=C1CCCCC1(c1ccccc1)c1ccccc1	.	-	.	.	.
CCC(=O)c1ccc(-c2ccccc2)cc1	-	-	-	-	.
COc1ccccc1C(=O)NC(=O)COC(=O)c1cccc(C)c1O	-	-	-	-	.
O=C1C(Cc2c[nH]c3ccccc23)NC(=S)N1Cc1ccccc1 (centres undefined)	-	-	-	+	.
CC(O)(c1cccnc1)c1nc(/C=C/c2ccccc2)cs1 (centres undefined)	.	-	.	.	.
COc1ccc(N(C(=O)c2snc(C(N)=O)c2N)C(C(=O)NC2CCCC2)c2ccc(F)cc2)c(OC)c1 (centres undefined)	-	-	-	-	.
O=C(Nc1ccc(Br)cc1)c1ccc(F)c(S(=O)(=O)N2CCN(c3ccccn3)CC2)c1	-	8.5	-	-	-
Cc1cc(OC(=O)c2c(C)cc(OC(=O)c3c(C)cc(O)cc3O)cc2O)cc(O)c1C(=O)O	-	6.1	-	-	-
COc1ccc(C(=O)c2c3ccc(C(F)(F)F)cc3[n+]([O-])n2CCCC(N)=O)cc1	-	-	-	-	.
CC1CC=CCC1(CO)CO (centres undefined)	.	-	.	.	.
CCOc1ccc(C(=O)Nc2nc3ccccc3[nH]2)cc1OCC	-	7.9	-	-	-
O=C(O)CCC(=O)c1ccc(-c2ccccc2)cc1	-	-	-	+	.
CCOC(=O)c1cn2ccc(C)cc2n1	-	20	-	-	-
OCCNc1nc2nonc2nc1NCCO	-	-	-	-	.
O=C(CSc1nnc(-c2ccccc2O)n1Cc1ccccc1)NNC(=O)c1ccccc1O	-	-	-	-	.
COc1cccc(-c2nc3nc(C)cc(C)n3c2NCc2ccccc2)c1	.	5.3	.	.	-
CCCCc1ccc(NC(=O)N2CCN(c3cc(C)nc4ccccc34)CC2)c(C)c1	-	3.3	-	-	-
COCCNc1nc(NCCOc2ccccc2)c2sc(-c3ccccc3)cc2n1	.	7.6	.	.	6.9
O=C1CN2NC(=S)N(c3ccccc3)C2=CN1c1ccc(Cl)cc1	-	-	-	-	.
CCOC(=O)Cc1csc(NC(=O)CCC(=O)O)n1	-	-	-	-	.
O=C(Nc1cccc(Cl)c1)Nc1sccc1-c1nc2ccccc2s1	-	4.4	-	-	-
CCCCCCCCNc1ncnc2ccccc12	-	-	-	-	.
Cn1c(SCC(=O)N2CCCc3ccccc32)nnc1-c1ccccc1	-	3.7	-	-	-
O=C(CN1C2=NCCCN2c2ccccc21)c1ccc([N+](=O)[O-])cc1	-	7.5	-	-	-
SMILES	T cell HTS	aDG glyco up	PolyA inhibitor	Rce1 inhib	aDG glyco conf
CN(CC(=O)Nc1cccc(Cl)c1)S(=O)(=O)c1ccc2[nH]c(=O)oc2c1	-	5.7	-	-	-
Cc1nnc(SCc2ccccn2)n(N)c1=O	-	3.5	-	-	-
Cc1cc(C)c(S(=O)(=O)O)c(C)n1	-	6.9	-	-	-
CN(C)/C=N/c1c(C#N)cnn1-c1ccccc1	-	-	-	-	.
COCCn1c(SCc2cccc([N+](=O)[O-])c2)nc2ccccc2c1=O	-	-	-	-	.
CCc1cc(=O)oc2cc(C)cc(OC(C)C(=O)NCCCN3CCOCC3)c12 (centres undefined)	-	-	-	-	.
COc1cc(C#Cc2c(-c3cncn3C)n(C)c3ccc(-c4ccc(OC)c(OC)c4)cc23)cc(OC)c1	-	-	.	.	.
CCCn1c(=N)n(CC(=O)c2ccc([N+](=O)[O-])cc2)c2ccccc21	-	-	-	-	.
O=C(NNC(=O)C1CC(=O)N(c2ccc3c(c2)OCCO3)C1)c1ccc(F)cc1 (centres undefined)	-	3.3	-	-	-
CCc1ccc(C2c3[nH]c4ccccc4c3CCN2C(=O)CN2CCN(CC)CC2)cc1 (centres undefined)	-	8.0	-	-	13
Cc1cc(Br)ccc1OCCCCNC(C)(C)C	-	4.3	-	-	7.2
NC(=O)c1nsc(C(=O)N(c2ccccc2F)C(C(=O)NCc2ccccc2)c2ccc(O)cc2)c1N (centres undefined)	-	-	-	+	.
COCCCNCCCCOc1ccc(Br)cc1C	-	-	-	-	.
COc1ccc(NC(=O)C2CC(=O)N=C(N)S2)cc1 (centres undefined)	-	12	-	-	-
O=C(CCNS(=O)(=O)c1ccc(OC(F)(F)F)cc1)Nc1cccc(S(=O)(=O)N2CCCC2)c1	.	-	.	.	.
CC(C)c1cc(Cn2c3ccccc3c(=O)n2C(C)Cn2cc(-c3ccc(C(C)(C)C)cc3)nn2)on1 (centres undefined)	.	-	.	.	.
CCc1nc2c(OCCc3cccc(OC)c3)cccn2c1N(C)C(=O)c1cccs1	.	-	.	.	.
O=C(O)CNS(=O)(=O)c1ccc(Br)s1	-	-	-	-	.
Cc1cc2ncc(S(=O)(=O)c3ccccc3)c(N)n2n1	-	6.3	-	-	-
CNC(=S)NCCc1ccc(OC)c(OC)c1	-	-	-	-	.
O=c1c2ccccc2nc2n1CCCN2	-	-	-	-	.
O=C1CC(c2ccccc2)n2nc(NC(=O)C3CCCO3)nc2N1 (centres undefined)	-	3.1	-	-	-
Cc1ccc(CNC(=S)Nc2ccc3c(c2)c(=O)n(C)n3Cc2cccc(C(F)(F)F)c2)cc1	.	-	.	.	.
CN1CC[n+]2cnc3ccccc3c21	-	6.2	-	.	-
CN(c1ccccc1)S(=O)(=O)c1cccc(NC(=O)CCNC(=O)c2ccco2)c1	.	-	.	.	.
SMILES	T cell HTS	aDG glyco up	PolyA inhibitor	Rce1 inhib	aDG glyco conf
CC(C)N1CCN(Cc2ccc(OCc3ccccc3)cc2)CC1CCO (centres undefined)	-	-	-	+	.
CC(C)COc1cccc(C(=O)NNC(=O)C2COc3ccccc3O2)c1 (centres undefined)	-	6.2	-	-	-
COc1ccccc1CN=Cc1[nH]c2ccc(Br)c(Cl)c2c1O	-	5.8	-	-	-
COc1ccc(-c2c[n+]3c4n2CCCCC4=C(c2ccc(Br)cc2)C3)cc1	-	-	-	+	.
O=C(CSc1ccc(Cl)cc1)N/N=C/c1ccc([N+](=O)[O-])o1	-	3.2	-	-	-
CCOc1ccccc1OCCCC(=O)Nc1cc(S(=O)(=O)N2CCOCC2)ccc1OC	-	-	.	.	.
CC1(C)CC2(C)OCCN2C(=S)N1 (centres undefined)	-	3.3!	-	-	-
CCc1ccc(C2c3[nH]c4ccccc4c3CCN2C(=O)CNC(N)=O)cc1 (centres undefined)	-	-	-	-	.
Cc1cc(/C=N/n2cnnc2)c(C)n1-c1ccc(OCc2ccc(Cl)cc2)cc1	-	-	-	-	.
O=c1cc(-c2ccccc2)oc2ccc(O)cc12	-	2.4	-	-	-
